Experimental data: ChEMBL document CHEMBL1154852, “Design, synthesis and pharmacological screening of potential anticonvulsant agents using hybrid approach” (Eur J Med Chem, 2010)

What was measured:
[1] = test system: Mus musculus; assay: Anticonvulsant activity in Swiss albino mouse assessed as reduction of supramaximal electroshock-induced hind limb tonic extension response at 10 mg/kg, ip administered 30 mins before SME challenge measured after 1 hr; type: functional, Hindlimb; conditions: route intraperitoneal
In short: (§1)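 Swiss albino mice of either sex, 30–35 g, n=6 per group, dosed 10 or 30 mg/kg i.p.; diazepam 5 mg/kg as standard. After 1 h, electroshock 42 mA for 0.2 s via ear electrodes. Readout: duration of hind limb extension phase (sec). Mean ± SEM; one-way ANOVA with Student–Newman–Keuls test.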

[2] = test system: Mus musculus; assay: Toxicity in ip dosed Swiss albino mouse assessed as assessed as decrease in fall of time after 30 mins by rotarod test; type: organism-based; conditions: in vivo, 0.5 h
[3] = test system: Mus musculus; assay: Anticonvulsant activity in Swiss albino mouse assessed as reduction of supramaximal electroshock-induced hind limb tonic extension response at 30 mg/kg, ip administered 30 mins before SME challenge measured after 1 hr; type: functional, Hindlimb; conditions: route intraperitoneal; in short: as §1
[4] = test system: Mus musculus; assay: Toxicity in ip dosed Swiss albino mouse assessed as decrease in locomotor activity after 30 mins by actophotometer; type: organism-based; conditions: in vivo, 0.5 h
In short: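 Actophotometer test in six mice per group, dosed 10 or 30 mg/kg i.p.; vehicle control 0.2% Tween 80 (0.3 ml/kg); diazepam 5 mg/kg as standard. Scored 30 min after dosing: beam interruptions counted over 10 min after 1 min acclimatization, before versus after treatment. Mean ± SEM.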

[5] = test system: Mus musculus; assay: Anticonvulsant activity in Swiss albino mouse assessed as inhibition of isoniazide hydrazone-induced seizure at 10 mg/kg, ip administered 30 mins before isoniazide hydrazone challenge measured after 1 hr; type: functional; conditions: route intraperitoneal
In short: (§2)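 Swiss albino mice, 30–35 g, given test drug 10 or 30 mg/kg i.p.; INH 250 mg/kg i.p. injected 30 min later. Animals showing excitement, myoclonic jerks, clonic and maximal seizures grouped, n=6. Readout: reduction of seizure duration (sec). Reference standard diazepam. Mean ± SEM; one-way ANOVA with Student–Newman–Keuls test.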

[6] = test system: Mus musculus; assay: Anticonvulsant activity in Swiss albino mouse assessed as inhibition of isoniazide hydrazone-induced seizure at 30 mg/kg, ip administered 30 mins before isoniazide hydrazone challenge measured after 1 hr; type: functional; conditions: route intraperitoneal; in short: as §2

| Compound | Activity [1] [s] | Activity [2] | Activity [3] [s] | Activity [4] | Activity [5] [s] | Activity [6] [s] |
| --- | --- | --- | --- | --- | --- | --- |
| Cc1csc(NC(=O)c2ccccc2)c1C(=O)NN1C2=Nc3ccccc3NC(c3ccccc3O)C2SC1/C=C/c1ccccc1 (stereo not drawn) | 13.228 | Non-toxic | 14.263 | Non-toxic | 85.5 | 87.667 |
| Cc1csc(NC(=O)c2ccccc2)c1C(=O)NN1C2=Nc3ccccc3NC(c3cccc([N+](=O)[O-])c3)C2SC1/C=C/c1ccccc1 (stereo not drawn) | 15.328 | Non-toxic | 14.907 | Non-toxic | 71.33 | 78.833 |
| Cc1csc(NC(=O)c2ccccc2)c1C(=O)NN1C2=Nc3ccccc3NC(c3ccccc3Cl)C2SC1/C=C/c1ccccc1 (stereo not drawn) | 14.54 | Non-toxic | 13.632 | Non-toxic | 81.833 | 83.33 |
| Cc1csc(NC(=O)c2ccccc2)c1C(=O)NN1C2=Nc3ccccc3NC(c3ccc(N(C)C)cc3)C2SC1/C=C/c1ccccc1 (stereo not drawn) | 13.355 | Non-toxic | 13 | Non-toxic | 92.33 | 95.33 |
| COc1ccc(C2Nc3ccccc3N=C3C2SC(/C=C/c2ccccc2)N3NC(=O)c2c(C)csc2NC(=O)c2ccccc2)cc1 (stereo not drawn) | 15.328 | Non-toxic | 14.907 | Non-toxic | 101.83 | 108.5 |
| Cc1csc(NC(=O)c2ccccc2)c1C(=O)NN1C2=Nc3ccccc3NC(c3ccc(F)cc3)C2SC1/C=C/c1ccccc1 (stereo not drawn) | 16.442 | Non-toxic | 15.408 | Non-toxic | 69.833 | 74 |
| CN1C(=O)CN=C(c2ccccc2)c2cc(Cl)ccc21 [DIAZEPAM] | – | Non-toxic | – | Non-toxic | – | – |
